Data as given in ChEMBL document CHEMBL1127749 (J Med Chem, 1994).

Key:
[1] = molecular target: T1, Muscarinic acetylcholine receptor M1 (Rattus norvegicus, UniProt P08482); assay: In vitro ability to depolarize isolated rat superior cervical ganglion was used to estimate their M1 agonistic effect; type: functional, tissue-based
T1 sequence (P08482 whole entry): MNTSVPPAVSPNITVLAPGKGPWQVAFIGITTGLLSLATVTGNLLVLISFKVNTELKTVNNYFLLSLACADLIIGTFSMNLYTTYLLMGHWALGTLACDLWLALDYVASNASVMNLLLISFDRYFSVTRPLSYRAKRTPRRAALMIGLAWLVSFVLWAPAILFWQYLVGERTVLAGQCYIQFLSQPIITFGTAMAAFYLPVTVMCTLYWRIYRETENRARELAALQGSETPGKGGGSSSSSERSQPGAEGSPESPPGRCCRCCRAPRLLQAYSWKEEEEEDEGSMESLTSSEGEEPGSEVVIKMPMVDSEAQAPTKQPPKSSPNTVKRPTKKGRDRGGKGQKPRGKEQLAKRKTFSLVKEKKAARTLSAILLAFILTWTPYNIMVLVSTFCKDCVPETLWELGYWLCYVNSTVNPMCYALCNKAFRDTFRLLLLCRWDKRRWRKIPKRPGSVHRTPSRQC
How it was run: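 Because the concentration–response curve is biphasic, EC50 is given as equal to or greater than the calculated value. Apparent efficacy (RM) is maximum effect relative to muscarine's maximum on separate ganglia. Values are means of three to seven separate experiments.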

[2] = molecular target: Muscarinic acetylcholine receptor; assay: In vitro binding affinity for muscarinic receptor by displacing [3H]quinuclidinyl benzilate binding on rat brain homogenate; type: tissue-based
How it was run: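 Two concentration–response curves, five concentrations covering 3 decades, triplicates. IC50 estimated from hand-drawn log concentration–response curves and converted to Ki with Cheng–Prusoff equation.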

[3] = molecular target: T2, Muscarinic acetylcholine receptor M3 (Cavia porcellus, UniProt Q8VH26); assay: In vitro ability to contract isolated guinea pig ileum was used to estimate M3 agonist effect; type: functional, tissue-based
T2 sequence (Q8VH26 whole entry): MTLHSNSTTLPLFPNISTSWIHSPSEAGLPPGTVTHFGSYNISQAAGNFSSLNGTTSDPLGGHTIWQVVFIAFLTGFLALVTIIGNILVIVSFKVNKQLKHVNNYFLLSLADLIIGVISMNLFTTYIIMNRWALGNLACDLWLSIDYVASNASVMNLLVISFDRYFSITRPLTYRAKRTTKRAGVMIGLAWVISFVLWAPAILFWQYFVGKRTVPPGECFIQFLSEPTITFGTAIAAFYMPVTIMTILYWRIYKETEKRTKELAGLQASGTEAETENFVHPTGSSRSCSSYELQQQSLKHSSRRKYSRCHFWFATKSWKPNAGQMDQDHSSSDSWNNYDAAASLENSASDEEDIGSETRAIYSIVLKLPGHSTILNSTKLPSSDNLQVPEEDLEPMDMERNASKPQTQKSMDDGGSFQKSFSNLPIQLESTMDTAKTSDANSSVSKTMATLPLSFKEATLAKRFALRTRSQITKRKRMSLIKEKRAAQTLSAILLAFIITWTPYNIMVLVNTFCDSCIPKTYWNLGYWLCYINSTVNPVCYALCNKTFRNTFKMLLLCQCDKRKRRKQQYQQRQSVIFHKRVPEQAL

[4] = molecular target: Muscarinic acetylcholine receptor; assay: In vitro binding affinity for muscarinic receptor by displacing [3H]quinuclidinyl benzilate binding on rat brain stem homogenate.; type: tissue-based
How it was run: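 Two full curves, five test concentrations over 3 decades in triplicate. Hand-drawn log curves gave IC50; Ki by Cheng–Prusoff.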

[5] = molecular target: Muscarinic acetylcholine receptor; assay: In vitro binding affinity for muscarinic receptor by displacing [3H]oxotremorine-M binding on rat brain homogenate.; type: tissue-based
How it was run: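 Duplicate full curves of five drug concentrations over 3 decades, triplicate points. IC50 taken from hand-drawn log curves; Ki via Cheng–Prusoff.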

[6] = molecular target: T1, Muscarinic acetylcholine receptor M1; assay: In vitro binding affinity for muscarinic M1 receptor by displacing [3H]pirenzepine binding on rat brain homogenate.; type: tissue-based
How it was run: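 Two complete curves, five test concentrations spanning 3 decades, each in triplicate. IC50 read from hand-drawn log concentration–response curves, converted to Ki by Cheng–Prusoff.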

Rattus norvegicus [7] = species: Rattus norvegicus; assay: Ratio of binding affinity at [3H]quinuclidinyl benzilate binding on rat brain stem homogenate to [3H]pirenzepine binding on rat brain homogenate
[8] = molecular target: Muscarinic acetylcholine receptor M2 (Cavia porcellus); assay: M2 agonist activity estimated by depression of isolated guinea pig left atrium
[9] = molecular target: T1, Muscarinic acetylcholine receptor M1; assay: M1 agonist activity estimated by rat superior cervical ganglion depolarization; type: functional, tissue-based
Rattus norvegicus [10] = species: Rattus norvegicus; assay: Ratio of binding affinity at [3H]quinuclidinyl benzilate binding on rat brain homogenate to [3H]- Oxotremorine-M binding on rat brain homogenate; type: functional
How it was run: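 Ago ratio computed as Ki from [³H]QNB binding to whole rat brain homogenate divided by Ki from [³H]oxotremorine-M binding to whole rat brain homogenate.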

[11] = molecular target: Muscarinic acetylcholine receptor M3 (Cavia porcellus)
[12] = molecular target: Muscarinic acetylcholine receptor M2 (Mus musculus) (UniProt Q9ERZ4); assay: In vivo determination of peripheral M2 receptor mediated hypothermia, cholinergic side effect
[13] = molecular target: Muscarinic acetylcholine receptor M2 (Mus musculus) (UniProt Q9ERZ4); assay: In vivo determination of peripheral M2 receptor mediated salivation, cholinergic side effect
[14] = In vitro binding affinity for muscarinic receptors by displacing [3H]quinuclidinyl benzilate binding on rat brain homogenate; type: tissue-based
[15] = molecular target: T2, Muscarinic acetylcholine receptor M3; assay: In vitro ability to contract isolated guinea pig ileum was used to estimate M2/M3 agonist effect; type: functional, tissue-based
[16] = molecular target: Muscarinic acetylcholine receptor M2 (Mus musculus) (UniProt Q9ERZ4); assay: In vivo determination of peripheral M2 receptor mediated tremor, cholinergic side effect
[17] = molecular target: Muscarinic acetylcholine receptor; assay: In vitro binding affinity for muscarinic receptors by displacing [3H]quinuclidinyl benzilate binding on rat brain stem homogenate.; type: tissue-based
[18] = In vitro binding affinity for muscarinic receptor by displacing[ H]Quinuclidinyl benzilate binding on rat brain stem homogenate.; type: tissue-based
How it was run: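 Rat brainstem homogenate; displacement of [3H]quinuclidinyl benzilate (0.12 nM). Five test concentrations in triplicate spanning 3 decades, two complete curves. IC50 read from hand-drawn log concentration–response curves and converted to Ki by Cheng–Prusoff using KD 9.7 pM from Scatchard analysis.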

Structure (SMILES) | EC50 [1] | Ki [2] | EC50 [3] | Ki [4] | Ki [5] | Ki [6] | Ratio (Rattus norvegicus [7]) | EC50 [8] | EC50 [9] | Ratio (Rattus norvegicus [10]) | EC50 [11] | ED50 [12] | ED50 [13] | Ki [14] | EC50 [15] | ED50 [16] | Ki [17] | Ki [18]
CCn1nnc(C2=CCCNC2)n1 | ≥ 3300 nM | 1600 nM | 6400 nM | 280 nM | 23 nM | 960 nM | – | – | – | – | – | – | – | – | – | – | – | –
CCn1ncc(C2=CCCN(C)C2)n1 | – | 110 nM | – | 61 nM | 1.7 nM | 24 nM | 2.5 | > 51000 nM | > 1200 nM | 65 | 940 nM | – | – | – | – | – | – | –
CCn1ncc(C2=CCCNC2)n1 | – | 290 nM | – | 170 nM | 3.7 nM | 120 nM | 1.4 | 270 nM | ≥ 650 nM | 78 | 770 nM | – | – | – | – | – | – | –
C[N+](C)(C)CC#CCOC(=O)Nc1cccc(Cl)c1.[Cl-] | – | – | – | – | 18 nM | 600 nM | 0.8 | – | ≥ 3900 nM | 28 | – | > 63 µmol/kg | > 63 µmol/kg | 500 nM | 6500 nM | > 63 µmol/kg | 460 nM | –
CCCCCCCn1nnc(C2=CCCN(C)C2)n1 | – | 140 nM | – | – | 120 nM | 37 nM | 4.3 | – | – | 1.2 | – | – | – | – | – | – | – | 160 nM
C=CCn1ncc(C2CCCNC2)n1 (racemic) | – | 910 nM | – | 300 nM | 25 nM | 100 nM | – | 1100 nM | > 2800 nM | – | – | – | – | – | 4400 nM | – | – | –
